C8 TRAIL sens – caspase-8 TRAIL sensitization | NB7+C8 cells + TRAIL, ATPlite viability luminescence | inhibition (viability loss, TRAIL sensitization), % at 10 µM | 1% of 360,000 active | AID 624354;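 active means compounds causing at least 50% loss of cell viability in the single-dose screen, relative to plate controls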
PPC-1+TRAIL kill – kills PPC-1 cancer cells in the presence of TRAIL; PPC-1 cells + TRAIL, ATPLite viability luminescence; cell killing (% activity), % at 4 µM or 5 µM; 0.41% of 220,000 active;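 active means cell killing above 50% in the first pass at 4 µM, then a duplicate retest at 5 µM averaging 50% or more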
APP 5'UTR act – APP 5'UTR luciferase reporter activation. activation, % at 2 µM. 1% of 190,000 active. SH-SY5Y APP 5'UTR luciferase reporter, luminescence; zero percent = DMSO vehicle wells;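 active means activation above a set limit, based on mean plus 3 SD of controls, cut at about 140% in these data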
FLuc act counter – affects firefly luciferase, flagging false hits in luciferase stimulation screens; P08659; ATPlite luciferase biochemical, luminescence, 10 min; 0 = ATP-free wells, 1 = DMSO control; activation factor at 10 µM; 200,000 tested, under 10 active; AID 1027;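 active means luciferase activation factor, scaled between plate controls, of at least 2 with compound at 10 µM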
Target sequence (P08659 whole entry, looked up): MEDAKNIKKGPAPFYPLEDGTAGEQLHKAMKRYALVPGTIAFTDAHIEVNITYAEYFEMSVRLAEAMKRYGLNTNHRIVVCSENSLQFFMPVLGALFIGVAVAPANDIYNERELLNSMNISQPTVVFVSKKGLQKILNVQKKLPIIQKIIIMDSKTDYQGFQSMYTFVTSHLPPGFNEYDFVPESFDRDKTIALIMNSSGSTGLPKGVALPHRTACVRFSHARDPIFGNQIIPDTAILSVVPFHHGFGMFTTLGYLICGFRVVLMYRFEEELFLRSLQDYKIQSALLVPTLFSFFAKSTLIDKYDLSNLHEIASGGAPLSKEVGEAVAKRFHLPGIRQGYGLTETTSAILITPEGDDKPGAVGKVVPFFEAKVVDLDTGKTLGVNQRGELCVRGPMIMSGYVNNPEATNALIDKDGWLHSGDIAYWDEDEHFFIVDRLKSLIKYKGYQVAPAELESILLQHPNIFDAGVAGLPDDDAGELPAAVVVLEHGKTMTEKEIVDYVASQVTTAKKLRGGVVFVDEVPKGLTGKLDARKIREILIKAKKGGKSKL
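Material: Luciferase/luciferin reagent mix | Doses: Test compounds dosed from 2 mM stocks in 100% DMSO | Timing: 10 min incubation after luciferase reagent addition, room temperature | Measured by: Luminescence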
NF-kB expr up – raises NF-kB expression in human neuronal cells; NF-kB reporter expression; hits give high values; fold change at 12.5 µM; 1.6% of 190,000 active; in the data active means fold change above about 3.3
FLuc inh counter – counter-screen for luciferase assay inhibitors: firefly luciferase inhibition | ATPLite firefly luciferase biochemical luminescence, 10 min | inhibition, % at 10 µM | 1.5% of 200,000 active | AID 1006;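 active means inhibition above about 50% when tested at 10 µM, limit read from the data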
Numbers stand for hits; i = inactive; nt = no result given. Only some compounds are listed: those with a hit (about 2.2% of all), similar ones and a draw of the others.

SMILES | C8 TRAIL sens | PPC-1+TRAIL kill | APP 5'UTR act | FLuc act counter | NF-kB expr up | FLuc inh counter
COc1ccc(-n2ccnc2SCC(=O)NCc2ccc(F)cc2)c(OC)c1 | i | i | i | i | i | i
CCOc1ccccc1NC(=O)Cn1nnc(C(=O)NCc2ccco2)c1N | i | i | i | i | 3.7 | i
CN(CC(=O)Nc1ccccc1Br)C(=O)Cn1[nH]c(=O)c2ccccc2c1=O | i | nt | nt | nt | nt | nt
COC(=O)c1ccc(C(=O)NC(=S)Nc2nc3c(s2)CCCC3)cc1 | i | i | i | i | i | i
Cc1ccc(S(=O)(=O)N2CCCCC2)cc1NC(=O)Cn1ncc(Cl)c(Cl)c1=O | 96 | nt | nt | nt | nt | nt
COc1ccc(Cn2c(/C=C/c3ccccc3)nc3ccccc32)cc1 | i | i | nt | i | 6.13 | 50.2
CC(=O)N(Cc1c(C)nn(-c2ccccc2)c1Cl)c1ccc(Cl)cc1 | i | i | i | i | i | i
CC(C)c1ccc(/C=N/N2CCCCC2)cc1 | i | i | i | i | i | 66
O=C(O)C(Cc1ccc(Cl)cc1)NS(=O)(=O)c1ccc(Cl)cc1 (stereo unspecified) | i | nt | nt | nt | nt | nt
CCOc1ccc(-c2cnc3ccccc3n2)cc1 | 66 | i | nt | nt | nt | nt
CC1(C)Cc2c(sc(NC(=O)c3ccc(Br)o3)c2C#N)CO1 | i | i | i | i | i | 64
Fc1ccccc1OCCSc1nnnn1-c1ccccc1 | i | i | 162 | i | 6.7 | i
CC(=O)CCc1ccc(OCC(=O)Nc2cccc(S(=O)(=O)N(C)c3ccccc3)c2)cc1 | i | nt | nt | nt | nt | nt
O=C(CSc1ccccn1)Nc1nonc1[N+](=O)[O-] | 54 | nt | nt | nt | nt | nt
CS(=O)(=O)N(Cc1ccc(Cl)cc1)c1ccc(C(=O)NCCC2=CCCCC2)cc1 | i | i | i | i | i | i
CCC(=O)c1ccc2c(c1)OCCO2 | i | i | nt | nt | nt | nt
CN(C)CCCNc1c2c(nc3ccccc13)CCC2 | i | nt | nt | nt | nt | nt
Cc1[nH]c2ccccc2c1N=Nc1cccc(C(=O)O)c1 | i | i | i | i | 4.13 | i
CCOc1ccc(-c2nnc(-c3ccccc3)o2)cc1 | 58 | i | i | i | 4.2 | 75
c1ccc2c(c1)oc1c(NCCN3CCOCC3)ncnc12 | i | i | i | i | i | i
Cc1cc(Nc2ccc(C)c(C)c2)c2ccccc2n1 | i | nt | nt | nt | nt | nt
Nc1cc2c3c(cccc3c1)C(=O)N(CCN1CCCC1)C2=O | i | i | nt | nt | nt | nt
CN(C)/C=N/c1cnc(C(=O)c2ccc(Cl)cc2)n1C | i | i | i | i | 3.8 | i
C/C(O)=C(/C#N)c1nc2ccccc2[nH]1 | i | i | nt | i | i | i
COc1cccc(C(=O)/C=C/Nc2ccc(NC(C)=O)cc2)c1 | i | i | i | i | i | i
SMILES | C8 TRAIL sens | PPC-1+TRAIL kill | APP 5'UTR act | FLuc act counter | NF-kB expr up | FLuc inh counter
CCOc1ccc(C(=O)N(Cc2ccccc2)c2cccc(C)c2)cc1OC | i | nt | nt | nt | nt | nt
CCOC(=O)C1CCN(C(=O)Cn2nc(C)n3c(cc4cc(F)ccc43)c2=O)CC1 | i | nt | nt | nt | nt | nt
CCc1ccc(NC(=O)c2cc(C)on2)cc1 | i | i | 200 | i | 5.8 | 61
CC(C)c1ccc(C(=O)NN2C(=O)C3CCCCC3C2=O)cc1 (stereo unspecified) | i | i | i | i | i | 80
NS(=O)(=O)c1ccc(N=Nc2c(-c3ccccc3)[nH]n(-c3nc(-c4ccccc4)cs3)c2=O)cc1 | 54 | i | i | i | i | i
Oc1ccccc1CNc1cnc2ccccc2c1 | i | i | i | i | 3.6 | i
CC(C)(C)Cc1c(C2CCCCC2)nc2ccc(Cl)cn12 | i | nt | nt | nt | nt | nt
Cc1cccc(/C=N/NC(=O)c2ccncc2)n1 | i | nt | nt | nt | nt | nt
CC1CN(C(=O)C2(C)CC2(Cl)Cl)CC(C)O1 (stereo unspecified) | i | i | i | i | i | i
COc1ccc2c(C)c(Cl)c(=O)oc2c1 | i | i | i | i | i | i
Cc1cc(C)cc(C(=O)Nc2nnc(SCC(=O)N3CCCc4ccccc43)s2)c1 | i | i | i | i | i | i
Cc1cccc(-c2nnc(-c3ccc(N)cc3)o2)c1 | i | i | i | i | 3.96 | 56.2
Cc1c(C)c2ccc(OCC(=O)Nc3nccs3)cc2oc1=O | 54.6 | nt | nt | nt | nt | nt
CCCc1cc(C(=O)Nc2ccc(C)cc2)no1 | i | i | i | i | i | i
O=C(Cn1cnc([N+](=O)[O-])n1)NCCO | i | i | i | i | i | i
C/C(=N\OC(=O)c1ccc(Br)cc1)c1ccccn1 | i | i | i | i | i | 79.7
